Five compounds from ChEMBL document CHEMBL1149851, “Pestalotheols A-D, bioactive metabolites from the plant endophytic fungus Pestalotiopsis theae” (J Nat Prod, 2008) can be followed below.

Data set [1] has as its system Human immunodeficiency virus 1. Kind of data set: Inhibition of HIV1 LAI replication in C8166 cells after 4 days by ELISA. It counts as functional, organism-based. As to conditions: Human immunodeficiency virus 1, LAI, C8166, 96 h. A digest of the protocol:
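C8166 cells were infected with HIV-1 LAI (MOI 0.058) for 1.5 h at 37 °C, PBS-washed, and seeded at 3 × 10⁴/well with or without compounds; indinavir sulfate was the positive control. After 4 days, supernatant was inactivated with 0.5% Triton X-100 and diluted threefold. p24 was measured by capture ELISA (anti-p24 mAb coat, HRP-anti-p24, OPD, A490), and EC₅₀ was derived from p24 level.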
(In general: ELISA stands for enzyme-linked immunosorbent assay.)

A short description of data set [2]: Cytotoxicity against human C8166 cells after 4 days by MTT method. It counts as cell-based. The method, boiled down:
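C8166 cells were seeded at 3 × 10⁴/well with or without a range of test-compound concentrations, in triplicate. They were incubated 4 days at 37 °C in humid 5% CO₂, and viability was read by MTT. CC₅₀ is the concentration reducing viable cells by 50%.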

Data set [3] is described as follows: Selectivity index, ratio of CC50 for human C8166 cells to EC50 for HIV1 LAI. As to conditions: read-out: Ratio CC50/EC50. Format: toxicity, cell-based. A digest of the protocol: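 Index calculated as CC₅₀/EC₅₀. CC₅₀ came from a 4-day MTT viability assay in C8166 cells run in parallel with a 4-day HIV-1 LAI (MOI 0.058) replication assay in C8166 cells, whose EC₅₀ was read from p24 antigen capture ELISA.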

In data set [4] the test system is Staphylococcus aureus. Kind of data set: Antibacterial activity against Staphylococcus aureus ATCC 6538 assessed as zone of inhibition at 100 ug/disk after 24 hrs. It counts as functional, organism-based. The method, boiled down:
(§1)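 Bacteria grown on Mueller-Hinton agar. Paper disks (6 mm) loaded with 100 µg test compound per disk were placed on the seeded agar surface. Plates were incubated at 37 °C for 24 h, then scored for the presence of a zone of inhibition.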

Data set [5] concerns Streptococcus mutans. Kind of data set: Antibacterial activity against Streptococcus mutans ATCC 25175 assessed as zone of inhibition at 100 ug/disk after 24 hrs. It counts as functional, organism-based. The method, boiled down: as §1
The subject of data set [6] is Enterococcus faecalis. Put plainly: Antibacterial activity against Enterococcus faecalis ATCC 19433 assessed as zone of inhibition at 100 ug/disk after 24 hrs. It counts as functional, organism-based. The method, boiled down:
as §1

The subject of data set [7] is Micrococcus luteus. Kind of data set: Antibacterial activity against Sarcina lutea CMCC B28001 assessed as zone of inhibition at 100 ug/disk after 24 hrs. It counts as functional, organism-based. A digest of the protocol: as §1
The subject of data set [8] is Geotrichum candidum. Put plainly: Antifungal activity against Geotrichum candidum AS2.498 assessed as zone of inhibition at 100 ug/disk after 48 hrs.
Data set [9] concerns Candida albicans. Put plainly: Antifungal activity against Candida albicans ATCC 10231 assessed as zone of inhibition at 100 ug/disk after 48 hrs.
Data set [10] relates to Aspergillus fumigatus. Kind of data set: Antifungal activity against Aspergillus fumigatus ATCC 10894 assessed as zone of inhibition at 100 ug/disk after 48 hrs.

Counter-ions that a name gives are not always drawn. Active and inactive are the calls of the source. The calls are words filed in the database; no cut-off is given here.

In the case of `CC(C)(C)NC(=O)[C@@H]1CN(Cc2cccnc2)CCN1C[C@@H](O)C[C@@H](Cc1ccccc1)C(=O)N[C@H]1c2ccccc2C[C@H]1O` [INDINAVIR SULFATE], in data set [1], the EC50 – broadly, the concentration at which the effect is half-maximal – amounted to 0.00818 µM.

In the case of `CC(C)=C/C=C1/C[C@@H]2O[C@@H](C(C)(C)O)C[C@@]23O[C@H]3[C@@H]1O` [PESTALOTHEOL C], the EC50 in data set [1] worked out at 16.1 µM. Half-maximal cytotoxicity in data set [2] (CC50 at 96 h) was put at 163 µM. Moreover, the selectivity ratio in data set [3] came out at 10.1. Besides, the result in [4], in [5], in data set [6], in data set [7], in data set [8] and in [9] was inactive. In addition, the result in [10] was inactive.

For `CC1(C)CC(=O)c2cc3c(cc2O1)C[C@H](C(C)(C)O)O3`, the outcome in data set [4], in [5], in data set [6], in data set [7], in data set [8] and in data set [9] was inactive. Also, the outcome in [10] was inactive.

In the case of `CC1(C)CC(=O)C2=C(C[C@]3(O)C[C@H](C(C)(C)O)O[C@H]3C2)O1`, the result in data set [4], in [5], in data set [6], in [7], in data set [8] and in data set [9] was inactive. Moreover, the outcome in data set [10] was inactive.

Regarding `CC1(C)CC(=O)C2=C(O1)[C@H](O)[C@]1(O)C[C@H](C(C)(C)O)O[C@H]1C2`, the outcome in data set [4], in [5], in data set [6], in [7], in data set [8] and in data set [9] was inactive. The result in data set [10] was inactive.
